# Source: publication PMC7315572 (ACS Omega, 2020)
# Columns and labels:
# [1] = tested on: K562 human myelogenous leukemia cells; test: MTS cell viability assay in K562 cells; assay type: cell-based; conditions: 72 h
# In short: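 K562 cells were grown in IMDM with 10% FBS and 5% penicillin/streptomycin at 37 °C in 5% CO2. They were seeded at 2000 cells/well, left overnight, then given fresh medium containing the test compound for 72 h. MTS was added for 2 h, with absorbance read at 490 nm against a 690 nm reference. % cell death = (control − sample)/control × 100. IC50 came from dose-response curves, using triplicates from a single experiment ± SEM.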
# [2] = tested on: erythroid cells; conditions: cited from earlier work
# [3] = tested on: β-globin mRNA expression in human CD34+ erythroid progenitor cells; test: β-globin mRNA expression in CD34+ erythroid progenitor cells by RT-qPCR; assay type: cell-based; conditions: for Fold increase in β-globin mRNA: concentration not given
# [4] = tested on: γ-globin mRNA expression in human CD34+ erythroid progenitor cells; test: γ-globin mRNA expression in CD34+ erythroid progenitor cells by RT-qPCR; assay type: cell-based
# [5] = tested on: γ-globin mRNA expression in the K562 human myelogenous leukemia cell line; test: γ-globin mRNA expression in K562 cells by RT-qPCR; assay type: cell-based; conditions: K562, concentration not printed (at or near LSD1 IC50)
# [6] = target: recombinant LSD1/CoREST (Homo sapiens, UniProt O60341); conditions: IC50 ND; cited from earlier work
# [7] = tested on: spermine oxidase (SMOX); conditions: cited from earlier work
# [8] = tested on: Townes SS mice; test: HbF induction in Townes SS mice; assay type: in vivo, mouse; conditions: 10 mg/kg, 2 weeks of treatment
# In short: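 Townes SS mice were dosed at 10 mg/kg for 2 weeks (route not specified). F-cells and F-reticulocytes were counted by flow cytometry on 5–10 μL of tail-vein blood. γ-Globin was measured by HPLC against each animal's pretreatment baseline. Each value is the mean of three animals + SEM.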
compound,measurement,setting,value
"N[C@@H]1C[C@H]1c1ccccc1 (racemic) [Tranylcypromine, tranylcypromine]",Cytotoxicity in K562 cells (in words),[1],minimal cytotoxicity
same,Induction of HbF in erythroid cells (in words),[2],dose-dependent induction
Hemin,Fold increase in β-globin mRNA,[3],1.4 fold
same,"Increase in γ-globin mRNA (in words, compared with K562)",[4],analogous to levels observed in the K562 line
same,Fold increase in γ-globin mRNA expression,[5],2.4 fold
c1ccc([C@@H]2C[C@H]2NC2CCNCC2)cc1 [compound 2],Effect on β-globin mRNA levels (in words),[3]; both 20 and 50 nM,marked decrease
Nc1n[nH]c(NCc2ccccc2Oc2ccc(-c3ccccc3)cc2)n1 [compound 8],LSD1 % inhibition at 10 μM,[6],ND (50.0% inhibition at 10 μM)[52]
same,Inhibition of spermine oxidase (SMOX) (in words),[7],inhibit
same,Increase in HbF-containing erythrocytes (F-cells),"[8]; Townes SS mice, flow cytometry",significant increases
same,Increase in γ-globin (HbF content) by HPLC relative to baseline/pretreatment,[8]; Townes mouse,87%
"NC(=O)NO [HU, hydroxyurea]",Fold increase in β-globin mRNA,[3],no effect
same,"Increase in γ-globin mRNA (in words, compared with K562)",[4],analogous to levels observed in the K562 line
same,Fold increase in γ-globin mRNA expression,[5],2.3 fold
